Results from ChEMBL document CHEMBL3808332, “Identification of novel aminopiperidine derivatives for antibacterial activity against Gram-positive bacteria” (Bioorg Med Chem Lett, 2016).
Converted amounts (≈) assume the structure as drawn.

Legend:
Streptococcus pneumoniae [1] = experiment: Antibacterial activity against Penicillin-resistant Streptococcus pneumoniae after 24 hrs by microdilution method; assay type: functional
Staphylococcus aureus [2] = experiment: Antibacterial activity against methicillin-resistant Staphylococcus aureus after 24 hrs by microdilution method; assay type: functional
Enterococcus faecalis = experiment: Antibacterial activity against vancomycin-resistant Enterococcus faecalis after 24 hrs by microdilution method; assay type: functional
Enterococcus faecium [3] = experiment: Antibacterial activity against vancomycin-resistant Enterococcus faecium after 24 hrs by microdilution method; assay type: functional
[4] = Plasma clearance in iv/po dosed mouse by LC-MS/MS analysis; assay type: ADME, organism-based
Outline: (§1)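 Mice, n = 3–5 per group, given the compound intravenously and orally. Plasma pharmacokinetic parameters were derived: total plasma clearance, steady-state volume of distribution, apparent terminal elimination half-life, Tmax after oral dosing, and absolute oral bioavailability (%F).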

[5] = Apparent terminal half life in iv/po dosed mouse plasma by LC-MS/MS analysis; assay type: ADME, organism-based; conditions: read-out: betat1/2(app) (converted); outline: as §1
[6] = molecular target: T1, Peptide deformylase (Staphylococcus aureus) (UniProt P68826); experiment: Inhibition of Staphylococcus aureus PDF using formyl-methionine-alanine-serine as substrate assessed as increase in NADH levels at 30 nM by microtiter ELISA
T1 sequence (whole entry): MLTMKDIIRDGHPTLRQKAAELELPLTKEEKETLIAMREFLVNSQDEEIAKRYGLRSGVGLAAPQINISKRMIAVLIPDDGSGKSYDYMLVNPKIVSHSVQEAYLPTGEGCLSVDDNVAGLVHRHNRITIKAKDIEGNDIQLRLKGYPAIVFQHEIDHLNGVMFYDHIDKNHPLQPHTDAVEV

[7] = molecular target: T1, Peptide deformylase (Staphylococcus aureus); experiment: Inhibition of Staphylococcus aureus PDF using formyl-methionine-alanine-serine as substrate assessed as increase in NADH levels at 10 nM by microtiter ELISA
[8] = molecular target: T1, Peptide deformylase (Staphylococcus aureus); experiment: Inhibition of Staphylococcus aureus PDF using formyl-methionine-alanine-serine as substrate assessed as increase in NADH levels at 3 nM by microtiter ELISA
[9] = Volume of distribution at steady state in iv/po dosed mouse plasma by LC-MS/MS analysis; assay type: ADME, organism-based; conditions: read-out: Vdss; outline: as §1
Peptide deformylase = molecular target: T2, Peptide deformylase (Staphylococcus aureus, UniProt P68826); experiment: Inhibition of Staphylococcus aureus PDF using formyl-methionine-alanine-serine as substrate assessed as increase in NADH levels by microtiter ELISA
T2 sequence (P68826 whole entry): T1 sequence (whole entry)

[10] = Apparent oral bioavailability in mouse plasma by LC-MS/MS analysis; assay type: ADME, organism-based; outline: as §1
[11] = Tmax in iv/po dosed mouse plasma by LC-MS/MS analysis; assay type: ADME, organism-based; outline: as §1
[12] = molecular target: T1, Peptide deformylase (Staphylococcus aureus); experiment: Inhibition of Staphylococcus aureus PDF using formyl-methionine-alanine-serine as substrate assessed as increase in NADH levels at 100 nM by microtiter ELISA
Escherichia coli = experiment: Antibacterial activity against Escherichia coli after 24 hrs by microdilution method; assay type: functional
Pseudomonas aeruginosa = experiment: Antibacterial activity against Pseudomonas aeruginosa after 24 hrs by microdilution method; assay type: functional
Streptococcus pneumoniae [13] = experiment: Antibacterial activity against Penicillin-resistant Streptococcus pneumoniae yonsei 15 infected in po dosed immunosuppressed mouse model assessed as inhibition of pulmonary infection administered bid for 3 days; assay type: functional; conditions: yonsei 15, po, 72 h
Outline: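 Lung infection in immunosuppressed mice (n = 6/group) by intranasal inoculation with penicillin-resistant S. pneumoniae Yonsei15 at 1 × 10⁶ CFU per mouse. Treatment was oral, twice daily for 3 days. Day-7 survival was analysed by probit to give ED50 and 95% CI.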

Staphylococcus aureus [14] = experiment: Antibacterial activity against methicillin-resistant Staphylococcus aureus infected in po dosed mouse model assessed as inhibition of systemic infection administered bid for 3 days; assay type: functional; conditions: 72 h
Outline: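 Normal mice (n = 6/group) given a systemic ip challenge with a standard MRSA strain at 2 × 10⁸ CFU per mouse. Oral treatment twice daily for 3 days. Survival was scored at day 7, and ED50 with 95% CI was derived by probit analysis.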

Enterococcus faecium [15] = experiment: Antibacterial activity against vancomycin-resistant Enterococcus faecium infected in po dosed immunosuppressed mouse model assessed as inhibition of systemic infection administered bid for 3 days; assay type: functional; conditions: 72 h
Outline: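 Immunosuppressed mice (n = 6/group) received a systemic ip infection with a standard vancomycin-resistant E. faecium strain at 1 × 10⁹ CFU per mouse. Dosing was oral, BID, for 3 days. ED50 and 95% CI came from probit analysis of day-7 survival.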

Compound | MIC (Streptococcus pneumoniae [1]) [µg/mL] | MIC (Staphylococcus aureus [2]) [µg/mL] | MIC (Enterococcus faecalis) [µg/mL] | MIC (Enterococcus faecium [3]) [µg/mL] | MIC (Escherichia coli) [µg/mL] | MIC (Pseudomonas aeruginosa) [µg/mL] | further results
COC(=O)c1ccc(CNC2CCN(C(=O)[C@@H](NC(=O)[C@H](CC3CCCC3)CN(O)C=O)C(C)(C)C)CC2)cc1 | 0.8 (≈ 1.43 µM) | 12.5 (≈ 22.4 µM) | 6.3 (≈ 11.3 µM) | 3.1 (≈ 5.55 µM) | – | – | –
CC(C)(C)[C@H](NC(=O)[C@H](CC1CCCC1)CN(O)C=O)C(=O)N1CCC(NCc2ccc(C#N)cc2)CC1 | 0.4 (≈ 0.761 µM) | 3.1 (≈ 5.9 µM) | 0.8 (≈ 1.52 µM) | 0.8 (≈ 1.52 µM) | – | – | clearance [4]: 51.5 mL/min/kg; half-life [5]: 21.6 min; inhibition [6]: 54%; inhibition [7]: 19%; inhibition [8]: -6%; Vd [9]: 3.49 L/kg; IC50 (Peptide deformylase): 30 nM; bioavailability [10]: 103%; Tmax [11]: 30 min; inhibition [12]: 77%
CC(C)(C)[C@H](NC(=O)[C@H](CC1CCCC1)CN(O)C=O)C(=O)N1CCN(Cc2ccc3c(c2)OCO3)CC1 | – | – | – | – | – | – | inhibition [6]: 34%; inhibition [7]: 1%; IC50 (Peptide deformylase): 30 nM; inhibition [12]: 72%
CC(C)(C)[C@H](NC(=O)[C@H](CC1CCCC1)CN(O)C=O)C(=O)N1CCC(Nc2ccccc2)CC1 | 0.8 (≈ 1.64 µM) | 6.3 (≈ 12.9 µM) | 3.1 (≈ 6.37 µM) | 0.8 (≈ 1.64 µM) | > 50 | > 50 | –
CC(C)(C)[C@H](NC(=O)[C@H](CC1CCCC1)CN(O)C=O)C(=O)N1CCC(NCc2ccccc2)CC1 | 0.8 (≈ 1.6 µM) | 3.1 (≈ 6.19 µM) | 1.6 (≈ 3.2 µM) | 0.8 (≈ 1.6 µM) | > 50 | > 50 | –
CC(C)(C)[C@H](NC(=O)[C@H](CC1CCCC1)CN(O)C=O)C(=O)N1CCC(NCc2ccc3c(c2)OCO3)CC1 | 1.6 (≈ 2.94 µM) | 6.3 (≈ 11.6 µM) | 3.1 (≈ 5.69 µM) | 0.8 (≈ 1.47 µM) | > 50 | > 50 | –
CC(C)(C)[C@H](NC(=O)[C@H](CC1CCCC1)CN(O)C=O)C(=O)N1CCC(NC(=O)c2ccc(C#N)cc2)CC1 | – | – | – | – | – | – | clearance [4]: 44 mL/min/kg; half-life [5]: 55.2 min; Vd [9]: 2.54 L/kg; bioavailability [10]: 55.5%; Tmax [11]: 40.2 min
CC(C)(C)[C@H](NC(=O)[C@H](CC1CCCC1)CN(O)C=O)C(=O)N1CCC(NCc2cc(F)c(F)cc2F)CC1 | 0.4 (≈ 0.721 µM) | 1.6 (≈ 2.88 µM) | 0.8 (≈ 1.44 µM) | 0.8 (≈ 1.44 µM) | – | – | clearance [4]: 19 mL/min/kg; half-life [5]: 63 min; ED50 (Streptococcus pneumoniae [13]): 3 mg/kg; inhibition [6]: 51%; ED50 (Staphylococcus aureus [14]): 16.6 mg/kg; inhibition [7]: 20%; inhibition [8]: -3%; Vd [9]: 1.71 L/kg; IC50 (Peptide deformylase): 30 nM; bioavailability [10]: 95.8%; Tmax [11]: 30 min; ED50 (Enterococcus faecium [15]): 13.3 mg/kg; inhibition [12]: 78%
CN[C@@H](CC(C)C)C(=O)N[C@H]1C(=O)N[C@@H](CC(N)=O)C(=O)N[C@H]2C(=O)N[C@H]3C(=O)N[C@H](C(=O)N[C@@H](C(=O)O)c4cc(O)cc(O)c4-c4cc3ccc4O)[C@H](O)c3ccc(c(Cl)c3)Oc3cc2cc(c3O[C@H]2O[C@@H](CO)[C@H](O)[C@@H](O)[C@@H]2O[C@@H]2C[C@@](C)(N)[C@@H](O)[C@@H](C)O2)Oc2ccc(cc2Cl)[C@H]1O | 0.8 (≈ 0.552 µM) | 3.1 (≈ 2.14 µM) | > 50 | > 50 | > 50 | > 50 | –
CC(C)(C)[C@H](NC(=O)[C@H](CC1CCCC1)CN(O)C=O)C(=O)N1CCC(NCc2ccc(O)c(O)c2)CC1 | 12.5 (≈ 23.5 µM) | > 50 | > 50 | > 50 | – | – | –
CC(C)(C)[C@H](NC(=O)[C@H](CC1CCCC1)CN(O)C=O)C(=O)N1CCC(Nc2ccc3c(c2)OCO3)CC1 | 0.4 (≈ 0.754 µM) | 6.3 (≈ 11.9 µM) | 3.1 (≈ 5.84 µM) | 1.6 (≈ 3.02 µM) | > 50 | > 50 | –
CC(C)(C)[C@H](NC(=O)[C@H](CC1CCCC1)CN(O)C=O)C(=O)N1CCC(Nc2ccc3cn[nH]c3c2)CC1 | 0.4 (≈ 0.759 µM) | 12.5 (≈ 23.7 µM) | 6.3 (≈ 12 µM) | 1.6 (≈ 3.04 µM) | > 50 | > 50 | –
COc1ccc(CNC2CCN(C(=O)[C@@H](NC(=O)[C@H](CC3CCCC3)CN(O)C=O)C(C)(C)C)CC2)cc1 | 0.8 (≈ 1.51 µM) | 12.5 (≈ 23.6 µM) | 6.3 (≈ 11.9 µM) | 1.6 (≈ 3.01 µM) | – | – | –
CC(C)(C)[C@H](NC(=O)[C@H](CC1CCCC1)CN(O)C=O)C(=O)N1CCC(NCc2ccc3[nH]ccc3c2)CC1 | 0.8 (≈ 1.48 µM) | 6.3 (≈ 11.7 µM) | 3.1 (≈ 5.74 µM) | 6.3 (≈ 11.7 µM) | > 50 | > 50 | –
CC(C)(C)[C@H](NC(=O)[C@H](CC1CCCC1)CN(O)C=O)C(=O)N1CCC(NCc2ccc[nH]2)CC1 | 6.3 (≈ 12.9 µM) | > 50 | > 50 | > 50 | > 50 | > 50 | –
CC(C)(C)[C@H](NC(=O)[C@H](CC1CCCC1)CN(O)C=O)C(=O)N1CCC(N)CC1 | 1.6 (≈ 3.9 µM) | > 50 | 50 (≈ 122 µM) | > 50 | > 50 | > 50 | –
CC(=O)Nc1ccc(CNC2CCN(C(=O)[C@@H](NC(=O)[C@H](CC3CCCC3)CN(O)C=O)C(C)(C)C)CC2)cc1 | 1.6 (≈ 2.87 µM) | > 50 | 12.5 (≈ 22.4 µM) | 25 (≈ 44.8 µM) | – | – | –
CC(C)(C)[C@H](NC(=O)[C@H](CC1CCCC1)CN(O)C=O)C(=O)N1CCC(NCc2ccc(F)cc2)CC1 | 0.4 (≈ 0.771 µM) | 6.3 (≈ 12.1 µM) | 3.1 (≈ 5.98 µM) | 0.4 (≈ 0.771 µM) | – | – | –
COc1ccc(CNC2CCN(C(=O)[C@@H](NC(=O)[C@H](CC3CCCC3)CN(O)C=O)C(C)(C)C)CC2)c(OC)c1 | 0.8 (≈ 1.43 µM) | 25 (≈ 44.6 µM) | 6.3 (≈ 11.2 µM) | 3.1 (≈ 5.53 µM) | – | – | –
CC(C)(C)[C@H](NC(=O)[C@H](CC1CCCC1)CN(O)C=O)C(=O)N1CCC(NCc2ccccn2)CC1 | 1.6 (≈ 3.19 µM) | 25 (≈ 49.8 µM) | 12.5 (≈ 24.9 µM) | 12.5 (≈ 24.9 µM) | > 50 | > 50 | –
CC(C)(C)[C@H](NC(=O)[C@H](CC1CCCC1)CN(O)C=O)C(=O)N1CCC(NCc2ccco2)CC1 | 1.6 (≈ 3.26 µM) | 50 (≈ 102 µM) | 25 (≈ 51 µM) | 50 (≈ 102 µM) | > 50 | > 50 | –
CC(C)(C)[C@H](NC(=O)[C@H](CC1CCCC1)CN(O)C=O)C(=O)N1CCC(NCc2nc3ccccc3[nH]2)CC1 | 1.6 (≈ 2.96 µM) | 6.3 (≈ 11.7 µM) | 6.3 (≈ 11.7 µM) | 12.5 (≈ 23.1 µM) | > 50 | > 50 | –
Cc1ccc(CNC2CCN(C(=O)[C@@H](NC(=O)[C@H](CC3CCCC3)CN(O)C=O)C(C)(C)C)CC2)cc1 | 0.4 (≈ 0.777 µM) | 6.3 (≈ 12.2 µM) | 3.1 (≈ 6.02 µM) | 0.4 (≈ 0.777 µM) | – | – | –
CC(=O)NC[C@H]1CN(c2ccc(N3CCOCC3)c(F)c2)C(=O)O1 [LINEZOLID] | 0.8 (≈ 2.37 µM) | 1.6 (≈ 4.74 µM) | 0.8 (≈ 2.37 µM) | 1.6 (≈ 4.74 µM) | > 50 | > 50 | ED50 (Streptococcus pneumoniae [13]): 1.5 mg/kg; ED50 (Staphylococcus aureus [14]): 5 mg/kg; ED50 (Enterococcus faecium [15]): 11.4 mg/kg
CC(C)(C)[C@H](NC(=O)[C@H](CC1CCCC1)CN(O)C=O)C(=O)N1CCC(NCc2ccc(O)cc2)CC1 | 3.1 (≈ 6 µM) | > 50 | > 50 | 50 (≈ 96.8 µM) | – | – | –
